The target in data set [1] is T1, Guanylate cyclase soluble subunit alpha-1 (Rattus norvegicus) (UniProt P19686).
T1 sequence (whole entry): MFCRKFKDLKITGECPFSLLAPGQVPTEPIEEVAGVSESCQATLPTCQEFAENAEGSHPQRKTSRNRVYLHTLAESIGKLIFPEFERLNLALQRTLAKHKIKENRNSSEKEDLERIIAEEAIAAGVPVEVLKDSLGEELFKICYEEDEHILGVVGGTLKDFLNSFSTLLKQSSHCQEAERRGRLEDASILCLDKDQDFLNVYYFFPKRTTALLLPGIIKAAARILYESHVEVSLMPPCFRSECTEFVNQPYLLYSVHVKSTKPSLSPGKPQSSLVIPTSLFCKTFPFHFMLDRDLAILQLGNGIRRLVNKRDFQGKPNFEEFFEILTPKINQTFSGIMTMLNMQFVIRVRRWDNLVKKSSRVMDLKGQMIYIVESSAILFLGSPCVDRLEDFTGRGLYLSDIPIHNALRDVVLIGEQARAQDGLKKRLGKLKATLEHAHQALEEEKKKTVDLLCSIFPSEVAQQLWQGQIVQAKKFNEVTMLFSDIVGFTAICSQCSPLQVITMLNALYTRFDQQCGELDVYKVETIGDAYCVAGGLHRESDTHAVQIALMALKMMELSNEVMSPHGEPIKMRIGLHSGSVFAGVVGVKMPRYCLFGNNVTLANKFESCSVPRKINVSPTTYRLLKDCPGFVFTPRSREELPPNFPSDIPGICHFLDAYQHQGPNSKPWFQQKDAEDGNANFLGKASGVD
The experiment in a line: Activation of recombinant rat sGC alpha1 subunit expressed in CHO cells assessed as induction of [32P-cGMP] formation using alpha-[32P-GTP] as substrate measured after 6 mins by luminescence assay. The format is cell-based. To be noted: filed as activator.

Data set [2] concerns the target T1, Guanylate cyclase soluble subunit alpha-1 (Rattus norvegicus). The experiment in a line: Activation of recombinant rat sGC alpha1 subunit expressed in CHO cells assessed as induction of [32P-cGMP] formation by measuring efficacy using alpha-[32P-GTP] as substrate measured after 6 mins by luminescence assay relative to control. In kind it is cell-based.
A short description of data set [3]: Plasma clearance in iv dosed cynomolgus monkey measured up to 24 hrs by LC-MS analysis. In kind it is ADME, organism-based, Macaca fascicularis.
Data set [4] in a line: Plasma clearance in iv dosed Beagle dog measured up to 24 hrs by LC-MS analysis. The format is ADME, organism-based, Canis lupus familiaris.
Data set [5] can be described thus: Clearance in Wistar rat at 0.3 mg/kg, iv measured up to 24 hrs by LC-MS analysis. The format is ADME, organism-based. To be noted: in vivo. Summed up:
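Rats dosed iv at 0.3 mg/kg; blood clearance determined.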

Data set [6] in a line: Activation of recombinant rat sGC expressed in CHO cells by luminescence assay. The format is cell-based. In outline:
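Stable CHO reporter cell line overexpressing rat sGC; cGMP formation read as luminescence. EC50 from concentration–response. MEC taken as lowest concentration giving at least threefold increase in basal luminescence.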

Data set [7] in a line: Induction of CYP3A4 in human hepatocytes using phenacetin as substrate incubated for 60 mins by LC-MS/MS analysis. To be noted: 1 h.

The text below walks through data of ChEMBL document CHEMBL4808182, “Discovery of the Soluble Guanylate Cyclase Activator Runcaciguat (BAY 1101042)” (J Med Chem, 2021).

Where only a bound is given, the exact number is not on record here.

`C[C@H]([C@H](C(=O)Nc1cccc(CC2(C(=O)O)CC2)c1)c1ccc(Cl)cc1)C(F)(F)F`: the MEC in data set [1] is 20 nM. Besides, the Efficacy in data set [2] worked out at 4%.

Regarding `CC[C@@H](C)[C@H](C(=O)Nc1cccc(CCC(=O)O)c1C)N1CCC(CN2N=C(c3ccccc3)OCC2=O)CC1`, the MEC in data set [1] was determined as 30 nM. In the case of `CC(C)(Cc1cccc(NC(=O)[C@H](c2ccc(CN3N=C(c4ccccc4)OCC3=O)cc2)C2CCCC2)c1)C(=O)O`, the MEC in data set [1] was 30 nM. Same read-out and setting: under `O=C(N[C@@H](CO)c1ccccc1)C(c1ccc(Cn2nc(-c3ccccc3)c3ccccc3c2=O)cc1)C1CCCC1` (some centres undefined) stands 100 nM; under `O=C(O)[C@H]1Cc2cccc(NC(=O)[C@H](c3ccc(CN4N=C(c5ccccc5)OCC4=O)cc3)C3CCCC3)c2C1`, 30 nM; under `CN(C(=O)C(c1ccc(CN2N=C(c3ccccc3)OCC2=O)cc1)C1CCCC1)c1cccc(CCC(=O)O)c1` (centres undefined), 10000 nM. For `CC(C)C(CC(=O)O)c1ccc(Cl)c(NC(=O)[C@H](c2ccc(Cl)cc2)[C@@H](C)C(F)(F)F)c1` (stereo in doubt; 44a) [listing 1 of 2 here], in data set [1], the MEC is 6.5 nM. Also, the Efficacy in data set [2] (filed as activator) came out at 58%. What is called clearance is the volume of plasma or blood freed of the substance per unit of time. `O=C(NCCCCC1(C(=O)O)CC1)[C@H](c1ccc(CN2N=C(c3ccccc3)OCC2=O)cc1)C1CCCC1`: the clearance in data set [3] was 1.4 L/h/kg; in data set [4], 1.8 L/h/kg; in data set [5] it was 0.31 L/h/kg. Moreover, the MEC in data set [1] worked out at 10 nM. For the molecule `CCN(C)C(C(=O)Nc1cccc(CCC(=O)O)c1C)c1ccc(CN2N=C(c3ccccc3)OCC2=O)cc1` (centres undefined), in data set [1], the MEC came out at 300 nM. In the case of `Cc1c(CCC(=O)O)cccc1NC(=O)[C@H](c1ccc(Cl)cc1)[C@@H](C)C(F)(F)F`, the MEC in data set [1] was determined as 1000 nM. The Efficacy in data set [2] was determined as 18%. On to `CC[C@H](C)[C@H](C(=O)Nc1cccc(CCC(=O)O)c1C)N1CCC(CN2N=C(c3ccccc3)OCC2=O)CC1`, for which, in data set [1], the MEC came out at 7 nM. Still for that read-out and setting: for `Cc1c(CCC(=O)O)cccc1NC(=O)[C@H](c1ccc(CN2N=C(c3ccccc3)OCC2=O)cc1)[C@@H](C)C(F)(F)F` the value was 3 nM.

Take `C[C@H]([C@H](C(=O)Nc1cccc(CC2(C(=O)O)CC2)c1Cl)c1ccc(Cl)cc1)C(F)(F)F`: the MEC in data set [1] was 100 nM. Further, in data set [2], the Efficacy worked out at 19%. One may read the EC50 as the concentration at which the effect is half-maximal. Take `C[C@H]([C@H](C(=O)Nc1cc(C2(CC(=O)O)COC2)ccc1Cl)c1ccc(Cl)cc1)C(F)(F)F`: in data set [6] (CHO), the half-maximal effective concentration (EC50) is 0.07 µM. Besides, in data set [1], the MEC was determined as 3 nM. Also, the Activity in data set [7] is reported as 2245 nM. Besides, the Efficacy in data set [2] (filed as activator) stood at 52%. On the same counts, the results for `CCc1ccc([C@@H](C(=O)Nc2cc(C3(CC(=O)O)CC3)ccc2F)[C@@H](C)C(F)(F)F)cc1` are 0.111 µM, 10 nM, 31 nM and 43%. Take `O=C(O)CCc1cccc(NC(=O)[C@@H](c2ccc(CN3N=C(c4ccccc4)OCC3=O)cc2)C2CCCC2)c1`: the MEC in data set [1] came out at 300 nM. For `CC[C@@H](C)[C@H](C(=O)Nc1cccc(CCC(=O)O)c1C)c1ccc(CN2N=C(c3ccccc3)OCC2=O)cc1`, in data set [1], the MEC is 1 nM. In the case of `CC(C)(CCCCNC(=O)[C@H](c1ccc(CN2N=C(c3ccccc3)OCC2=O)cc1)C1CCCC1)C(=O)O`, the MEC in data set [1] amounted to 100 nM. As for `CC(C)C(CC(=O)O)c1ccc(Cl)c(NC(=O)[C@H](c2ccc(Cl)cc2)[C@@H](C)C(F)(F)F)c1` (stereo in doubt; 44a) [listing 2 of 2 here], the EC50 in data set [6] (cho) amounted to 0.028 µM. The Activity in data set [7] was 10 nM.

`Cc1c(CCC(=O)O)cccc1NC(=O)[C@H](c1ccc(Cn2nc(C(F)(F)F)ccc2=O)cc1)C1CCCC1`: in data set [1], the MEC is 3 nM. On the same count and under the same terms, for `O=C(O)c1ccc(CNC(=O)C(c2ccc(CN3N=C(c4ccccc4)OCC3=O)cc2)C2CCCC2)cc1` (racemic) the value was 10 nM. Turning to `C[C@H]([C@H](C(=O)Nc1cc(C2(CC(=O)O)CCC2)ccc1Cl)c1ccc(Cl)cc1)C(F)(F)F`, in data set [6] (CHO), the EC50 turned out to be 0.005 µM. The MEC in data set [1] came out at 1 nM. The molecule also displayed an Activity in data set [7] of 256 nM. Moreover, the Efficacy in data set [2] worked out at 37%. Consider `Cc1ccc(CC2(C(=O)O)CC2)cc1NC(=O)[C@H](c1ccc(Cl)cc1)[C@@H](C)C(F)(F)F`, for which, in data set [1], the MEC was 3 nM. The Efficacy in data set [2] (filed as activator) came out at 44%. Turning to `Cc1c(CCC(=O)O)cccc1NC(=O)C(c1ccc(Cn2ncccc2=O)cc1)C1CCCC1` (racemic), the MEC in data set [1] came to 1000 nM. As to `C[C@H]([C@H](C(=O)Nc1cc(CC2(C(=O)O)CC2)ccc1F)c1ccc(Cl)cc1)C(F)(F)F`, in data set [1], the MEC was found to be 0.3 nM. Further, in data set [2], the Efficacy was 34%. With `O=C(O)CCCCCNC(=O)[C@H](c1ccc(CN2N=C(c3ccccc3)OCC2=O)cc1)C1CCCC1`, in data set [1], the MEC is 100 nM.

Consider `Cc1c(CCC(=O)O)cccc1NC(=O)C(c1ccc(CN2CCOC(c3ccccc3)=N2)cc1)C1CCCC1` (racemic), for which the MEC in data set [1] was found to be 1000 nM. Consider `Cc1c(CCC(=O)O)cccc1NC(=O)[C@H](c1ccc(Cl)cc1)C1CCCC1`, for which, in data set [6] (CHO), the concentration giving a half-maximal response (EC50) is 0.044 µM. The molecule also had a clearance in data set [5] of 0.77 L/h/kg. Moreover, the MEC in data set [1] came to 200 nM. Moreover, in data set [2], the Efficacy came out at 19%. `O=C(Nc1cccc(CC2(C(=O)O)CC2)c1)[C@H](c1ccc(CN2N=C(c3ccccc3)OCC2=O)cc1)C1CCCC1`: the figures for the clearance in data set [3], in data set [4] and in data set [5] were 1.8 L/h/kg, 0.82 L/h/kg and 3.3 L/h/kg, respectively. The MEC in data set [1] came to 1 nM. Turning to `Cc1c(C=C[C@H](c2ccc(CN3N=C(c4ccccc4)OCC3=O)cc2)C2CCCC2)cccc1CCC(=O)O` (mixture of isomers), the MEC in data set [1] was 300 nM.

As for `Cc1c(CCC(=O)O)cccc1C(=O)NC(c1ccc(CN2N=C(c3ccccc3)OCC2=O)cc1)C1CCCC1` (centres undefined), the MEC in data set [1] turned out to be 3000 nM.

On to `Cc1c(CCC(=O)O)cccc1NC(=O)[C@H](c1ccc(Cn2nc(-c3ccccc3)ccc2=O)cc1)C1CCCC1`, for which the MEC in data set [1] came to 1 nM. On to `CC(C)C(CC(=O)O)c1ccc(Cl)c(NC(=O)[C@H](c2ccc(Cl)cc2)[C@@H](C)C(F)(F)F)c1` (stereo in doubt; 44b) [listing 1 of 2 here], for which the MEC in data set [1] stood at 3 nM. Besides, the Efficacy in data set [2] (filed as activator) turned out to be 47%.

Consider `Cc1ccc(=O)n(Cc2ccc(C(C(=O)Nc3cccc(CCC(=O)O)c3C)C3CCCC3)cc2)n1` (racemic), for which the MEC in data set [1] came out at 30 nM. For `C[C@H]([C@H](C(=O)Nc1cccc(CCC(=O)O)c1)c1ccc(CN2N=C(c3ccccc3)OCC2=O)cc1)C(F)(F)F`, the clearance in data set [3] was 1 L/h/kg; in data set [4], 1.4 L/h/kg; in data set [5] it was 1.62 L/h/kg. Moreover, the MEC in data set [1] was 3 nM. With `Cc1c(CCC(=O)O)cccc1NC(=O)[C@H](c1ccc(CN2N=C(c3ccccc3)OCC2=O)cc1)C(C)C`, in data set [1], the MEC stood at 30 nM. Take `CC(C)C(CC(=O)O)c1ccc(Cl)c(NC(=O)[C@H](c2ccc(Cl)cc2)[C@@H](C)C(F)(F)F)c1` (stereo in doubt; 44b) [listing 2 of 2 here]: the EC50 in data set [6] (cho) amounted to 0.01 µM. Moreover, the Activity in data set [7] is below 29 nM. Consider `C[C@H]([C@H](C(=O)Nc1ccc(Cl)c(CC2(C(=O)O)CC2)c1)c1ccc(Cl)cc1)C(F)(F)F`, for which the MEC in data set [1] turned out to be 300 nM. In addition, the Efficacy in data set [2] amounted to 1.2%.
